Reference: publication PMC8247328 (British Journal of Clinical Pharmacology, 2020)
Where a SMILES comes first, the peptide text is derived from it. [ ]: non-standard residue; d: D form.

How the values were obtained:
[1] = tested on: patients with early stage HD; assay: Motor assessments and UHDRS; type: in vivo, human; details: Part 2; 25 mg s.c. once daily 28 d
How it was run: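 In Part 2 only, motor and neurocognitive tests were run at the start and 1.5 h after the final subcutaneous dose on day 28. Each parameter was analysed by mixed-model ANCOVA with treatment as fixed factor and baseline as covariate, with no multiplicity adjustment.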

[2] = Plasma pharmacokinetics of SBT-020; type: in vivo, human
How it was run: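 Dosing was subcutaneous once daily. In Part 1, 24-h plasma profiles were taken on day 1 and at steady state (day 7); Part 2 used steady-state troughs only. Plasma aliquots were spiked with 5% aqueous formic acid, and active-arm samples were assayed by validated LC-MS (LLOQ 2.5 ng/mL). Noncompartmental analysis set pre-Cmax values below LLOQ to zero and excluded post-Cmax ones.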

rats = details: ischaemia/reperfusion, single dose of 4 mg/kg; cited from earlier work
[3] = tested on: patients with early stage HD; assay: Safety: treatment-emergent adverse events, laboratory, vital signs, ECG; type: in vivo, human
How it was run: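 The trial was randomized and placebo-controlled in early HD. Part 1 gave 5, 15 or 25 mg subcutaneously once daily for 7 days (6 active, 2 placebo per cohort). Part 2 re-randomized patients 12:12 to 28 days. Adverse events, vitals, laboratory, ECG and physical examination were recorded on clinic days and at home visits (days 7, 14, 21 in Part 2). Plasma histamine was sampled 15 and 30 min post-dose.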

[4] = tested on: mitochondrial function in calf muscle; assay: Dynamic 31P-MRS of calf skeletal muscle; type: in vivo, human
How it was run: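 Calf muscle was scanned by dynamic 31P-MRS at 7 T with a surface coil and an MRI-compatible pedal ergometer, before, during and after exercise (pulse-acquire, 2-s resolution, flip 45°, 1 average). Pi, PCr and ATP peaks were integrated. τPCr came from a monoexponential fit, and pH from the PCr–Pi frequency difference. Scans were repeated after a 10-min break if end-exercise pH was <6.8. Outliers deviating >5% (up to 10%) were removed. Timing: screening and day 7 (Part 1), day −1 and day 27 (Part 2), 1.5 h post-dose. Analysis was ANCOVA; the posthoc split used the pre-dose median.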

SN4741 cells = details: cultured SN4741 cells exposed to MPTP; cited from earlier work
[5] = tested on: peripheral blood mononuclear cells (PBMCs); assay: Mitochondrial membrane potential of PBMCs; type: in vivo, human; details: Part 1
How it was run: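 Live PBMCs were stained with JC-1 and read by flow cytometry, FL-2 for healthy and FL-1 for dysfunctional mitochondria. A fraction of cells was treated with CCCP as uncoupled positive control, and ΔΨm was calculated from FL2/FL1 ratios ×100. Blood was drawn 1 h before dosing on day 1 and 1.5 h after the final dose on day 7 (Part 1), and 1.5 h post-dose on day 27 (Part 2). Analysis was mixed-model ANCOVA with baseline as covariate.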

[6] = Part 1, 5 mg s.c. once daily 7 d, n=6, day 7
[7] = Part 1, 15 mg s.c. once daily 7 d, n=6, day 7
[8] = Part 1, 25 mg s.c. once daily 7 d, ANCOVA
[9] = Part 1, 25 mg s.c. once daily 7 d, n=6, day 7
[10] = Part 2, 25 mg s.c. once daily 28 d, ANCOVA
[11] = Part 2, 25 mg s.c. once daily 28 d, n=11, day 27
[12] = 5 mg s.c. once daily 7 d, ANCOVA

With `N=C(N)NCCC[C@@H](NC(=O)[C@@H](N)Cc1ccccc1)C(=O)N[C@@H](Cc1ccccc1)C(=O)N[C@@H](CCCCN)C(N)=O` [SBT‐020, H‐Phe‐D‐Arg‐Phe‐Lys‐NH2] (H-F[dR]FK-NH2) the “Effect on motor function” value [1] was “no effect”, the “Exposure higher between day 1 and day 7” value ([2]; Part 1, 25‐mg dose cohort) was “approximately 10%” and the Accumulation ([2]; Part 2, weekly trough samples, 28 days of daily 25 mg s.c.) was “did not accumulate”. The “Median percentage of extrapolated AUC” value ([2]; Part 1 day 7, 15‐mg cohort) was “less than 2%”, the “Apparent elimination half‐life” value ([2]; Part 1 day 7, 15‐mg cohort, mean) was 3.94 h and the “Median percentage of extrapolated AUC” value ([2]; Part 1 day 7, 25‐mg cohort) was “less than 2%”. The Tmax ([2]; human, plasma, sc) was roughly 1 h, the “Dose proportionality of exposure” value ([2]; once daily subcutaneous administration) was “dose‐proportional exposure” and the “Infarct size and myocardial lipid peroxidation” value (rats) was “significantly reduced”. For the same compound, the Overall safety ([3]; 5, 15, 25 mg s.c. once daily 7 d and 25 mg 28 d) was “safe in all dose levels”, the Plasma histamine levels ([3]; 15 and 30 minutes after administration) was “not elevated” and the “Severity of injection site reactions” value ([3]; Parts 1 and 2, developed within a few minutes of dosing, resolved within the hour) was “mild”. The “τPCr with 31P‐MRS, contrast vs placebo (95% CI)” value (“τPCr with 31P‐MRS … (95% CI)” for short) ([4]; Part 1, 5 mg s.c. once daily 7 d, ANCOVA) was 6.505 (−3.4601, 16.4696) P = .1844 s, the “PCr/ATP resting phase 31P‐MRS scan, LS mean” value [4, 6] was 3.7838 and the “PCr/pi resting phase 31P‐MRS scan, LS mean” value [4, 6] was 9.9289. The “τPCr with 31P‐MRS, LS mean” value ([4]; Part 1, 5 mg s.c. once daily 7 d, n=6, day 7, 1.5 h post dose) was 40.9016 s, the “τPCr with 31P‐MRS … (95% CI)” value ([4]; Part 1, 15 mg s.c. once daily 7 d, ANCOVA) was 8.807 (−1.0294, 18.6436) P = .0757 s and the “PCr/ATP resting phase 31P‐MRS scan, LS mean” value [4, 7] was 3.8400. The “PCr/pi resting phase 31P‐MRS scan, LS mean” value [4, 7] was 11.5607, the “τPCr with 31P‐MRS, LS mean” value ([4]; Part 1, 15 mg s.c. once daily 7 d, n=6, day 7, 1.5 h post dose) was 43.2040 s and the “PCr/pi resting phase 31P‐MRS scan, contrast vs placebo (95% CI)” value [4, 8] was 0.7604 (−1.0773, 2.598) P = .3948. For the same compound, the “τPCr with 31P‐MRS … (95% CI)” value [4, 8] was 5.477 (−5.5072, 16.4620) P = .3047 s, the “PCr/ATP resting phase 31P‐MRS scan, LS mean” value [4, 9] was 3.8510 and the “PCr/pi resting phase 31P‐MRS scan, LS mean” value [4, 9] was 11.2289. The “τPCr with 31P‐MRS, LS mean” value ([4]; Part 1, 25 mg s.c. once daily 7 d, n=6, day 7, 1.5 h post dose) was 39.8743 s, the “Mean τPCr after 7 days of treatment” value ([4]; Part 1, 5‐mg cohort, baseline mean 41.9) was 42.5 s and the “Mean τPCr after 7 days of treatment” value ([4]; Part 1, 15‐mg cohort, baseline mean 40.0) was 43.1 s. The “Mean τPCr after 7 days of treatment” value ([4]; Part 1, 25‐g cohort (so in the source), baseline mean 39.2) was 38.8 s, the “Effect on τPCr, ∆Ψm and percentage of dysfunctional PBMCs” value ([4]; Part 1, after 7 days of treatment, 5, 15, 25 mg) was “No overall or dose‐related effects” and the “PCr/ATP resting phase 31P‐MRS scan, contrast vs placebo (95% CI)” value [4, 10] was “−.07 (−0.3, 0.2) P = .54”. The “PCr/pi resting phase 31P‐MRS scan, contrast vs placebo (95% CI)” value [4, 10] was 0.1 (−2.0, 2.1) P = .94, the “τPCr with 31P‐MRS … (95% CI)” value [4, 10] was 2.8 (−9.3, 15.0) P = .63 sec and the “PCr/ATP resting phase 31P‐MRS scan, LS mean” value [4, 11] was 3.7. For the same compound, the “PCr/pi resting phase 31P‐MRS scan, LS mean” value [4, 11] was 10.2, the “τPCr with 31P‐MRS, LS mean” value ([4]; Part 2, 25 mg s.c. once daily 28 d, n=11, day 27, 1.5 h post dose) was 40.8 s and the “Change of τPCr, posthoc” value ([4]; Part 2, active, high mitochondrial function group (τPCr of < 42.4 s)) was “did not decrease”. The “Effect on τPCr, ∆Ψm and percentage of dysfunctional PBMCs” value ([4]; Part 2, after 28 days of treatment, 25 mg) was “No overall effects”, the “Cell viability and apoptosis” value (SN4741 cells) was “improved cell viability and reduced apoptosis” and the “Mitochondrial membrane potential (Delta psi), contrast vs placebo (95% CI)” value [5, 12] was 263.528 (−1151.3, 1678.31) P = .7001. The “Percentage of dysfunctional PMBCs, contrast vs placebo (95% CI)” value [5, 12] was −1.980 (−3.819, −0.141) P = .0363%, the “Percentage of dysfunctional PMBCs, LS mean” value ([5]; 5 mg s.c. once daily 7 d, n=6, day 7, 1.5 h post dose) was 3.82% and the “Mitochondrial membrane potential (Delta psi), LS mean” value ([5]; 5 mg s.c. once daily 7 d, n=6, day 7, 1.5 h post dose, PBMCs) was 3162.27. The “Mitochondrial membrane potential (Delta psi), contrast vs placebo (95% CI)” value ([5]; 15 mg s.c. once daily 7 d, ANCOVA) was −16.375 (−1411.2, 1378.48) P = .9806.
